# Screens from PubChem BioAssay.
# Hits are enriched below; roughly 2.4% of the tested compounds scored in any of these assays.
# NPY-Y1 antag: blocks the human neuropeptide Y Y1 receptor. P25929. HEK293-CNG Y1 cells, membrane potential fluorescence; NPY at EC95, then isoproterenol. inhibition, % at 3.6 µM. actives 1% (n = 200,000);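 active = inhibition above the campaign mean inhibition of all tested compounds plus 3 SD, cut at about 20% in these data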;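 also: 0% = DMSO wells given NPY plus isoproterenol and 100% = isoproterenol alone without NPY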
#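 Material: HEK293 cells co-expressing NPY Y1 receptor and cyclic-nucleotide gated channel. Timing: compound incubation 1 h at room temperature, readout 45 min post-stimulation. Signal: fluorescence, membrane potential probe.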
# NPY2 pot ag: potentiates or activates human NPY-Y2 receptor; P49146; activation, % at 3.6 µM; actives 0.45% (n = 220,000); cells expressing NPY-Y2, potentiator/agonist read-out; AID 1359; in the data active = activation above about 27%;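 also: cells stimulated with NPY near EC25 plus isoproterenol at EC100; 0% = vehicle plus submaximal agonist and 100% = vehicle plus saturating agonist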
# Target sequence (P49146 whole entry, looked up): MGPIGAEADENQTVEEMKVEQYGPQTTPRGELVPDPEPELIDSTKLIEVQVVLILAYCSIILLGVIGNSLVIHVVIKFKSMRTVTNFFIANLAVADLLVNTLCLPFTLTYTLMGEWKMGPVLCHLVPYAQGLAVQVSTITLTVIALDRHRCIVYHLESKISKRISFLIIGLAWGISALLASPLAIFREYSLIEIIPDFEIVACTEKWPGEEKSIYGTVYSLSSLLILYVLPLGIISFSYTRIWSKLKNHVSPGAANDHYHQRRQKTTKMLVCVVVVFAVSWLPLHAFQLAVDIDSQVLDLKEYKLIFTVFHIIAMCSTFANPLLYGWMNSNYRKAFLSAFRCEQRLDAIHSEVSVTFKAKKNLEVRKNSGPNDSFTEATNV
# S1P4 agonist: human S1P4 receptor agonism | O95977 | S1P4-expressing cell line, agonist reporter assay | activation, % at 4.98 µM | actives 0.35% (n = 220,000); in the data active = activation above about 11%;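 also: 0% = DMSO vehicle and 100% = reference agonist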
# S1P4 antag: antagonists of human S1P4 receptor; inhibition, % at 4.98 µM; S1P4-expressing cells, antagonist mode, reporter read-out; actives 0.26% (n = 220,000); AID 1510; O95977; in the data active = inhibition above about 29%;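 also: 0% = wells stimulated with agonist and 100% = vehicle wells without agonist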
# NPY1 pot ag: potentiates or activates human NPY-Y1 receptor; NPY-Y1 expressing cells, potentiator/agonist activation; activation, % at 3.6 µM; actives 0.37% (n = 220,000); in the data active = activation above about 33%, passing the limit was not always enough;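 also: cells stimulated with NPY at EC10 then isoproterenol at EC100; 0% = low agonist plus stimulus and 100% = saturating agonist plus stimulus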
# NPY Y2 blocker: NPY-Y2 (human) receptor antagonism. P49146. NPY-Y2 expressing cells, antagonist mode. inhibition, % at 2.7 µM. actives 0.99% (n = 140,000); in the data active = inhibition above about 17%;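 also: 0% = vehicle with agonist challenge and 100% = reference antagonist with challenge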
# S1P4 agonist cf: confirmation of human S1P4 receptor agonists | shares compounds with S1P4 agonist | S1P4 agonist cell-based reporter assay | activation, % at 4.98 µM | actives 7% (n = 740) | AID 1523; in the data active = activation above about 12%;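 also: 0% = vehicle and 100% = full reference agonist response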
# S1P1 ag: counter-screen for S1P4 agonists: agonists of human S1P1; shares compounds with S1P4 agonist; S1P1 agonist cell-based assay, activation; activation, % at 4.98 µM; actives 4% (n = 740); AID 1563; in the data active = activation above about 21%;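 also: 0% = vehicle wells and 100% = reference agonist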
# The depositor's hits bear a star; nt = not tested or not shown.
SMILES,NPY-Y1 antag,NPY2 pot ag,S1P4 agonist,S1P4 antag,NPY1 pot ag,NPY Y2 blocker,S1P4 agonist cf,S1P1 ag
CN(C)S(=O)(=O)c1cccc(NC(=O)c2ccncc2)c1,0.5,-3.5,0.1,-11.2,5.3,0.9,nt,nt
CN(C)c1ccc(/C=N/NC(=O)c2sccc2-n2cccc2)cc1,-2.1,1.3,-0.8,-6.0,11.2,nt,nt,nt
c1ccc(N2N=C(c3cccs3)CC2c2ccco2)cc1 (centres undefined),-3.0,-6.2,9.1,-1.1,-15.2,-1.1,nt,nt
COc1ccc(CNC(=O)c2cc(C)nn2-c2ccccc2)cc1,nt,-11.8,0.3,-8.5,-6.7,nt,nt,nt
CC(OC(=O)Cc1c(F)cccc1Cl)C(=O)NCCC1=CCCCC1 (centres undefined),5.5,-4.3,-0.1,-12.3,-1.1,8.3,nt,nt
COc1ccc(Cc2nnc(Nc3c(C)cccc3C)o2)cc1OC,nt,-9.3,-0.3,2.4,-30.6,nt,nt,nt
O=C(c1cc(-c2cccs2)nc2ccccc12)N1CCN(c2ccccc2O)CC1,-0.1,-4.6,-0.9,0.2,-3.0,nt,nt,nt
CCOC(=O)c1c(C)[nH]c(C2=NNC(=Nc3ccccc3)SC2)c1C,-5.4,11.4,62.5*,-4.6,4.8,-0.6,-0.8,-4.1
COC(=O)c1ccc(NC(=O)CN2CCN(c3ccc(Cl)cc3)CC2)cc1,2.8,-5.5,1.1,-6.4,12.2,6.6,nt,nt
CCO[C@H]1OC(C(=O)N2CCN(Cc3ccc4c(c3)OCO4)CC2)=C[C@@H](c2ccc(C(F)(F)F)cc2)[C@@H]1CCCO,16.0,-33.1,-1.5,4.9,-12.9,nt,nt,nt
Nc1nc(N2CCOCC2)nc2ccccc12,2.1,-8.7,21.6*,-0.3,-4.9,0.7,-1.3,-7.2
C/C(CC(C)(C)c1ccccc1)=N\NS(=O)(=O)c1ccccc1,-6.0,-1.7,-3.1,3.4,0.3,nt,nt,nt
c1ccc2c(N3CCCCC3)nc(N3CCOCC3)nc2c1,4.0,-6.5,0.8,-3.4,-12.7,nt,nt,nt
CCOc1ccccc1C(=O)Nc1ccccc1C(N)=O,0.4,-18.5,0.2,-5.5,-26.6,3.4,nt,nt
COC(=O)c1sccc1NC(=S)N1CCN(c2cccc(C)c2C)CC1,10.2,12.8,22.6*,-11.2,-0.5,6.7,-2.1,3.8
Nc1ccccc1SCC1CSc2nc3ccccc3c(=O)n21 (centres undefined),-3.3,-5.1,14.1*,-2.1,11.9,nt,-1.6,-8.6
COc1cc(/C=N/N(C)C)cc(Br)c1O,nt,-1.9,38.8*,-3.5,2.3,nt,-1.9,-5.5
COc1ccc(NC(=O)c2cc(-c3ccccc3)nc3c2c(C)nn3-c2ccccc2)c(OC)c1,1.4,-1.9,23.5*,-8.1,-13.0,4.0,-1.8,0.6
Cc1ccc(/C=C/C(=O)O)cc1S(=O)(=O)N(CCO)CCO,8.4,-3.1,36.6*,16.7,-14.3,0.2,-1.1,-8.3
CCCCNC(=O)CC1S/C(=N/N=C/c2ccc(OC)cc2)NC1=O (centres undefined),3.8,-15.9,12.2*,-4.5,1.4,nt,-2.4,2.9
COc1ccccc1C(=O)Nc1nc2cc3c(cc2s1)OCO3,nt,-1.8,26.7*,10.6,-34.1,nt,-0.9,8.4
CC/C(=N\O)c1c(O)c2c(n(-c3ccccc3)c1=O)CCCC2,3.6,-11.7,22.5*,-7.6,-34.0,6.5,-1.5,-0.1
CC(C)c1nc(SCC(=O)Nc2ccc([N+](=O)[O-])cc2Br)n[nH]1,5.0,-10.9,67.9*,-11.4,-11.9,nt,-2.2,2.9
Cc1cc(OCCN2CCCCCC2)ccc1[N+](=O)[O-],0.6,-7.6,24.4*,-18.8,-27.2,5.4,-0.6,6.7
O=C(NCc1ccccn1)C(=O)N/N=C/c1ccc2c(c1)OCO2,4.8,9.0,-1.0,17.6,27.8,nt,nt,nt
SMILES,NPY-Y1 antag,NPY2 pot ag,S1P4 agonist,S1P4 antag,NPY1 pot ag,NPY Y2 blocker,S1P4 agonist cf,S1P1 ag
CCCN1C(=O)S/C(=C\c2ccc(N3CCOCC3)o2)C1=O,5.6,4.2,-1.6,9.7,-2.4,nt,nt,nt
Cc1onc(C(=O)N2CCOCC2)c1[N+](=O)[O-],-3.1,-7.0,19.4*,4.2,1.8,nt,-2.8,2.7
COc1ccc(C(=O)NNC(=O)C2CCCN(C3CC(=O)N(c4ccccc4)C3=O)C2)cc1 (centres undefined),nt,-11.7,0.0,-7.6,13.2,nt,nt,nt
CCn1c(C)c(C(C)=O)c(N2CCCC2)nc1=S,-7.2,-6.5,17.1*,-4.4,-8.6,-0.5,-2.2,-1.6
COc1cc(-c2nc(CN3CCCCC3CCNC(C)=O)c(C)o2)ccc1F (centres undefined),nt,-16.7,0.2,-4.0,-4.8,nt,nt,nt
O=c1c2ccccc2nc(SCc2nc3ccccc3s2)n1CCCO,8.8,-7.7,21.0*,-7.3,-41.7,6.5,-1.1,-6.8
CCOC(=O)Cn1nc(C)c(NC(=O)COc2cccc(Cl)c2)c1C,2.5,5.3,11.9*,-24.1,-5.0,nt,-1.2,-2.5
OC1CCCN(Cc2c3ccccc3cc3ccccc23)C1 (centres undefined),13.5,-18.3,14.8*,-10.9,-29.7,8.2,-0.2,2.6
O=C(Cc1cccs1)NCCc1csc(-c2ccccc2)n1,nt,-26.7,-0.8,5.4,-1.0,nt,nt,nt
COC(=O)c1c(C)[nH]c(C(=O)/C=C/c2ccccc2F)c1C,nt,-1.1,0.1,-5.5,10.6,nt,nt,nt
O=C(CSc1nc2ccccc2c(=O)n1-c1ccc(F)c(Cl)c1)Nc1cccc(S(=O)(=O)N2CCOCC2)c1,7.3,7.7,29.7*,17.9,-17.1,1.1,-1.2,1.7
COC(=O)Cn1c(=N)n(CCN2CCCCC2)c2ccccc21,0.4,10.4,0.4,-7.5,-19.9,3.5,nt,nt
CCN1C/C(=C/c2cccc([N+](=O)[O-])c2)C(=O)/C(=C/c2cccc([N+](=O)[O-])c2)C1,2.8,7.5,1.4,-15.1,-11.6,1.2,nt,nt
O=C(Nc1ccc(Cl)cn1)c1ccc([N+](=O)[O-])o1,0.2,-6.4,48.8*,24.7,9.8,nt,-3.9,-16.5
Cc1ccc(S(=O)(=O)NN2C(=O)/C(=C/c3cccs3)SC2=S)cc1,nt,-32.5,0.7,-7.5,-17.1,nt,nt,nt
COc1ccc(Br)cc1/C(C)=N/NC1=NCCN1,-0.6,9.6,-1.3,-13.1,5.8,8.6,nt,nt
CCOc1ccc(C(=O)NCC(c2cccs2)N(C)C)cc1OCC (centres undefined),-3.8,6.7,1.0,-9.6,-12.6,-1.3,nt,nt
COC(=O)c1cc(C(=O)OC)cc(N2C(=O)CC(NNC(=O)c3ccc(C)cc3)C2=O)c1 (centres undefined),0.0,9.3,28.9*,-6.0,-8.3,-0.6,-2.0,-1.9
CN(C)C(CNC(=O)CNC(=O)c1ccc(Br)cc1)c1ccccc1 (centres undefined),3.5,-8.6,-0.6,-12.6,-0.3,nt,nt,nt
